Assay results: paper PMC2575414 (Bioorganic & medicinal chemistry letters, 2008)
Where a SMILES comes first, the peptide text is derived from it. [ ]: non-standard residue; d: D form. The star is where a group is joined. Hydrocinnamoyl = O=C(CCc1ccccc1)*; Ac5c = NC1(C(=O)O)CCCC1; Deg = CCC(N)(CC)C(=O)O

Tests used:
[1] = target: human liver cathepsin B (Homo sapiens, UniProt P07858); assay: Cathepsin B inhibition assay; assay type: biochemical
Procedure, shortened: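 Human liver cathepsin B (1 nM) in 50 mM NaOAc pH 6.0 with 1 mM EDTA and 0.5 mM DTT. Z-Arg-Arg-AMC at 50 µM or 250 µM, plus varying inhibitor concentrations in DMSO (2% total). Ki is the mean of triplicates from Dixon plots (r ≥ 0.95). Selectivity ratio is […].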

[2] = target: T1, porcine erythrocyte μ-calpain (Sus scrofa, UniProt P35750); assay: Calpain inhibition assay; assay type: biochemical
T1 sequence (P35750 1-714): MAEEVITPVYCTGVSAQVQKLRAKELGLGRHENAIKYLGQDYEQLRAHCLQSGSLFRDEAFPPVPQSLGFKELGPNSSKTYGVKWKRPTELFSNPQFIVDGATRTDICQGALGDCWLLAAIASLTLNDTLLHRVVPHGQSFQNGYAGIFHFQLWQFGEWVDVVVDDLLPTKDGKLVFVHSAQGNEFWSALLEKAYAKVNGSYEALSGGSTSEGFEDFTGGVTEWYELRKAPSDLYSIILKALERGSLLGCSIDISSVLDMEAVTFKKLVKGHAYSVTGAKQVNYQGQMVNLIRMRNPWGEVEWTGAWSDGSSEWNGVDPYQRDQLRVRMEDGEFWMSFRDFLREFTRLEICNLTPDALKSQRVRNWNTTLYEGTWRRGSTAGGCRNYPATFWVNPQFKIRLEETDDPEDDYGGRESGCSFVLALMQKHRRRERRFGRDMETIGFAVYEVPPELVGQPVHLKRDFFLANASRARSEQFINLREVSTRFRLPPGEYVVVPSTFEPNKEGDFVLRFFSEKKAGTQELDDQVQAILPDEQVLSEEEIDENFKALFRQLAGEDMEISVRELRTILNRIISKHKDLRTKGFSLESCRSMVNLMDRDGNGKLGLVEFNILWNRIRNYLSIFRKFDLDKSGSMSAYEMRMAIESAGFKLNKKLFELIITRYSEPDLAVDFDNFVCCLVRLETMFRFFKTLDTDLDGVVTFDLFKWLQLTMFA
T1 sequence (P04574 1-266 partner): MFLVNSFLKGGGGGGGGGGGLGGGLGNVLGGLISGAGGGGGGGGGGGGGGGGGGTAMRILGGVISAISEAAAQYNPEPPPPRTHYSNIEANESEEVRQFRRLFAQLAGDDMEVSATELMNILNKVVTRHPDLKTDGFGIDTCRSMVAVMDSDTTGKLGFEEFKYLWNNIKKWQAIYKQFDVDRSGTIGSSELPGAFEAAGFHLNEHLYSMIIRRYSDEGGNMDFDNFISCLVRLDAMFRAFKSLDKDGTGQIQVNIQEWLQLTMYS

Structure (SMILES)	cathepsin B inhibition relative to compound 3 ([1]; 2 compared to 3)	selectivity for cathepsin B compared to μ-calpain ([1]; as stated in abstract)	selectivity for μ-calpain compared to cathepsin B [2]	potency for μ-calpain inhibition relative to compound 2 ([2]; 3 compared to 2)
O=C[C@H](Cc1ccccc1)NC(=O)C1(NC(=O)CCc2ccccc2)CCCC1 [Compound 2, 1-(3-Phenyl-propionylamino)-cyclopentane carboxylic acid (1-benzyl-2-oxo-ethyl)-amide] (Hydrocinnamoyl-[Ac5c]-Phe-aldehyde)	3 fold	3 fold	–	–
CCC(CC)(NC(=O)CCc1ccccc1)C(=O)N[C@H](C=O)Cc1ccccc1 [Compound 3, N-(1-Benzyl-2-oxo-ethyl)-2-ethyl-2-(3-phenyl-propionylamino)-butyramide] (Hydrocinnamoyl-[Deg]-Phe-aldehyde)	–	–	over 35 fold	over 20 fold
